Source: PubChem BioAssay AID651572 (The Scripps Research Institute Molecular Screening Center, 2012)
The campaign covered roughly 360,000 compounds. About 950 (0.26%) were called active. This excerpt belongs to a sample that is enriched for actives. Values without a mark were called inactive.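 The calls were made as follows: active = inhibition above a per-plate limit, mean inhibition of low control wells plus 3 SD (cut at about 25% in these data); inactive = the rest.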

Each molecule was assayed against ADP-ribosylation factor GTPase-activating protein 1 (Rattus norvegicus) (UniProt Q62848) (assay: inhibitors of rat ARFGAP1 GAP activity, primary screen, biochemical, fluorescence polarization, GDP tracer (AID 651572;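 also: 0% = DMSO wells with enzyme and 100% = wells lacking Arfgap1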)). Settings: Arfgap1-stimulated ARF1 GTP hydrolysis, GDP FP detection; at 16.5 µM; active compounds read high.
ADP-ribosylation factor GTPase-activating protein 1 (Rattus norvegicus), sequence (Q62848 1-136 limits assumed): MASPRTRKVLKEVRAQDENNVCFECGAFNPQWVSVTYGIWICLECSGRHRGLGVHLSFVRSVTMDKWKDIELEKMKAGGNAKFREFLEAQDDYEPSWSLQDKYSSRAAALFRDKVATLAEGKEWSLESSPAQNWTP
Procedure, shortened: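 System: truncated rat Arfgap1 GAP domain / Medium: HEPES-based buffer, pH 7.5 / Also added: N-terminally truncated human ARF1-GTP substrate / Incubation: enzyme reaction 120 min at 25 °C after 20 min preincubation / Measured by: FP of antibody-bound GDP Alexa 633 tracer, ex 620/em 688 nm / Replicates: singlicate, each compound tested once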
With `CSc1ccc(Oc2cccc3c2S(=O)(=O)N([C@H](C)c2ccccc2)C[C@@H](COCc2ccccc2)O3)cc1C` the inhibition was -6.49%. In the case of `COc1ccc(SSc2ccc(OC)cc2C(=O)O)c(C(=O)O)c1`, the inhibition is reported as -0.05%. Work on `CCOC(=O)c1ccc(NC(=O)c2c(N)n(C)c(=O)[nH]c2=O)cc1` yielded an inhibition of 11%. Molecule `CCSc1ccccc1C(=O)NCc1ccc(OC)cc1` has an inhibition of -5.39%. `CCCc1nc2oc3c(OCC)ncnc3c2c2c1COC(C)(C)C2` showed an inhibition of 16.9%. Work on `O=C1[C@@H](c2ccccc2)[C@@H](c2ccccc2)N1c1ccccc1` yielded an inhibition of -3.37%. For `CC1CCN(S(=O)(=O)c2ccc3[nH]c(=O)ccc3c2)CC1`, the inhibition was -6.93%. In the case of `CCCCCCCCN1C(=O)[C@@H](CC(=O)NCc2ccc(C)o2)C[C@@]2(C(=O)OC)C1=C[C@H](C(C)(C)C)O[C@@H]2C`, the inhibition is reported as 13.1%. Molecule `COC(=O)C1=C(C)N(Cc2ccc(C(F)(F)F)cc2)C(=NCc2ccccc2)NC1c1ccccc1C(F)(F)F` (stereo not given) has an inhibition of 9.08%. In the case of `CC(C)CCSc1ncnc2c1oc1nc3c(cc12)COC(C)(C)C3`, the inhibition is reported as 28.1% (active). `CN1C(=O)C2CC(O)C(SC3CC4C(=O)N(C)C(=O)C4CC3O)CC2C1=O` (stereo not given) was tested, and the inhibition was -0.39%. With `COCCCNc1ccn2nc(-c3ccc(CC(C)C)cc3)cc2n1` the inhibition was 12.8%. `O=C(Nc1ccccc1)c1cc2ccccc2[nH]1` showed an inhibition of -4.92%. `COc1ccc(/C=C/C(=O)OCC(=O)NC2CCCCCC2)cc1OC` showed an inhibition of -8.52%. Work on `CCOC(=O)/C=C/c1ccccc1O` yielded an inhibition of 1.41%. In the case of `O=C(O)CSCc1ccc(C(=O)O)o1`, the inhibition is reported as 25.2% (active). Molecule `CCCN(CC(=O)Nc1ccccc1C)C(=O)c1ccc2[nH]c3c(c2c1)CC(C)CC3` (stereo not given) has an inhibition of 11.3%. `Cc1cccc(OCC(O)CN2CCN(S(=O)(=O)c3ccc(C)cc3C)CC2)c1` (stereo not given) was tested, and the inhibition was 10.2%. Molecule `CN[C@H]1C[C@H]2c3[nH]c4c(-c5ccccc5)cccc4c3CCN2C(=O)[C@H]1[C@H](C)O` has an inhibition of 6.11%. Work on `CCOC(=O)c1ccc(NC(=O)c2c(NCc3ccccc3)[nH]c(=O)[nH]c2=O)cc1` yielded an inhibition of -10.9%. For `CCC(=C/c1sc2ccc3ccccc3c2[n+]1C)/C=C1\Sc2ccc3ccccc3c2N1C`, the inhibition was 39.3% (active). `COc1ccccc1OCC(=O)OCc1cc(-c2ccco2)on1` gave an inhibition of -14.7%. In the case of `CC1CCc2[nH]c3ccc(C(=O)N(C)CC(=O)Nc4cccc(F)c4)cc3c2C1` (stereo not given), the inhibition is reported as 28% (active). Work on `C[C@H](CO)N1C[C@H](C)[C@@H](CN(C)C(=O)Nc2ccccc2F)OCc2cn(nn2)CCCC1=O` yielded an inhibition of 5.05%. With `O=C(NC1CCCCC1)c1ccc(CNc2c(N3CCOCC3)c(=O)c2=O)cc1` the inhibition was 26.4% (active). For `C=CCN1C(=O)N(Cc2ccccc2)c2ccccc2S1(=O)=O`, the inhibition was -1.51%. `Brc1ccc(COCCc2cn(Cc3ccccc3)c3ccccc23)cc1` gave an inhibition of 10.9%. `COc1ccc(CCNC(=O)CCC(=O)NC2CCCCC2)cc1OC` was tested, and the inhibition was 9.15%. In the case of `O=C(/C=C/c1cn(-c2ccccc2)nc1-c1ccc2c(c1)OCCO2)NCCCN1CCOCC1`, the inhibition is reported as 25.8% (active). `COCCNc1cc(-c2ccccc2)nc2cc(-c3cccc(F)c3)nn12` was tested, and the inhibition was 26.4% (active). With `O=C(O)c1ccc(COc2c(F)c(F)cc(F)c2F)o1` the inhibition was 5.24%. Work on `Cc1cc(N2CCN(C(=O)OC(C)(C)C)C[C@H]2C)ccc1N1CCN(Cc2ccccc2)[C@H](C)C1` yielded an inhibition of 1.76%. `OC(COc1ccc(CN2CCSCC2)cc1)CN1CCCCC1` (stereo not given) was tested, and the inhibition was -6.07%. `COc1ccc(CC(N)c2csc(NC(=O)Nc3ccc(C(C)C)cc3)n2)cc1` (stereo not given) was tested, and the inhibition was 16%. `COc1ccccc1Cc1c(-c2ccc(F)cc2)nc2ccc(C)cn12` showed an inhibition of 4.94%. `COc1cccc(NC(=O)N(C)C[C@@H]2OCc3cn(nn3)CCCC(=O)N([C@@H](C)CO)C[C@H]2C)c1` gave an inhibition of 2.11%. `Cc1nnc(SCCCn2c(N3CCCCC3)nc3c2c(=O)[nH]c(=O)n3C)s1` was tested, and the inhibition was -8.33%. `NC(=O)c1ncn([C@@H]2O[C@H](C(=O)O)[C@@H](O)[C@H]2O)n1` was tested, and the inhibition was -10.5%. Molecule `Cc1[nH]c2ccccc2c1CC(=O)Nc1ccc(Nc2cccnc2)c(-c2cccc(Cl)c2)c1` has an inhibition of 16.8%. `O=C(O)c1ccc(S(=O)(=O)N2CCOCC2)o1` gave an inhibition of -3.82%. Work on `COC(=O)[C@]12C[C@H](CC(=O)NCc3cccc(C(F)(F)F)c3)C(=O)N(Cc3ccc4c(c3)OCO4)C1=C[C@H](COCc1ccccc1)O[C@@H]2C` yielded an inhibition of 5.08%. For `OC(COc1cccc(OCC(O)CN2CCCC2)c1)CN1CCCC1` (stereo not given), the inhibition was 28.2% (active). Molecule `COC(=O)C(C(=O)OC)c1ccccc1NS(=O)(=O)c1cccc2ccccc12` has an inhibition of -11.2%. For `CC(C)[C@H]1COCCS(=O)(=O)N1Cc1ccccc1-c1cccc2c1sc1ccccc12`, the inhibition was -9.36%. `COC(=O)C1=C(C)N(Cc2cccc(C(F)(F)F)c2)C(=NCc2ccccc2)NC1c1ccc(Cl)cc1` (stereo not given) showed an inhibition of -7.39%. For `COc1ccc(NC(=O)c2cn(-c3ccccc3)nc2SC)cc1`, the inhibition was 25.1% (active). `O=C(Nc1c(Cl)c(C2CC2)nn1-c1ccccc1)C(Cl)(Cl)Cl` showed an inhibition of 1.34%. With `O=C(NCc1ccccc1)[C@H]1CCCN1C(=O)[C@@H]1CCCN1C(=O)c1ccc(Cl)cc1Cl` the inhibition was 11.1%. Work on `C=CCN=C1NC(c2ccccc2)C(C(=O)OC)=C(C)N1Cc1ccc(C(F)(F)F)cc1` (stereo not given) yielded an inhibition of 7.52%. `Cn1c(=O)[nH]c(=O)c2c1nc(N1CCN(C(c3ccccc3)c3ccccc3)CC1)n2CCO` showed an inhibition of -3.12%. Work on `CCc1cccc(NC(=O)C2CCCN(S(=O)(=O)c3ccc4[nH]c(=O)ccc4c3)C2)c1` (stereo not given) yielded an inhibition of -1.05%. Work on `CCCCCCCCN1C(=O)[C@@H](CC(=O)NCCCC)C[C@@]2(C(=O)OC)C1=C[C@H](C(C)(C)C)O[C@@H]2C` yielded an inhibition of 3.82%. With `CCOC(=O)N1CCN(C(=O)C[C@H]2C[C@@]3(C(=O)OC)C(=C[C@H](C4CCCC4)O[C@@H]3C)N(Cc3ccccc3)C2=O)CC1` the inhibition was -0.91%. Work on `O=C(NS(=O)(=O)c1cccs1)[C@H]1O[C@@H](n2ccc(=O)[nH]c2=O)[C@H](O)[C@@H]1O` yielded an inhibition of 1.8%. For `N#Cc1ccc(OCCCN2CCC(C(O)(c3ccccc3)c3ccccc3)CC2)c(F)c1`, the inhibition was -2.6%.
